The source made the active and inactive calls. No cut-off for these calls is given here.
How the values were obtained:
[1] = Cytotoxicity against human UCI101 cells after 48 hrs by alamar blue assay; type: functional, cell-based; settings: UCI101, 48 h
Procedure, shortened: (§1)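 MDA-MB231, MiaPaCa2 and SNU423 cells (ATCC) were grown in DMEM, and UCI-101 cells in IMDM. Both media had 10% FBS plus penicillin/streptomycin/glutamine, under 5% CO2. Cells were treated for 48 h at seven concentrations from 0 to 3.0. Alamar Blue was added at 1/10 volume and OD was read at 570 and 600 nm. % growth inhibition versus untreated cells used extinction-coefficient formula; IC50 from three experiments.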

[2] = test system: MDA-MB-231; experiment: Cytotoxicity against human MDA-MB-231 cells after 48 hrs by alamar blue assay; type: functional, cell-based; settings: MDA-MB-231, 48 h; procedure, shortened: as §1
[3] = test system: MIA PaCa-2; experiment: Cytotoxicity against human MIAPaCa2 cells after 48 hrs by alamar blue assay; type: functional, cell-based; settings: MIA PaCa-2, 48 h; procedure, shortened: as §1
[4] = test system: SNU-423; experiment: Cytotoxicity against human SNU423 cells after 48 hrs by alamar blue assay; type: functional, cell-based; settings: SNU-423, 48 h; procedure, shortened: as §1
[5] = Solubility in water; type: physicochemical
[6] = Inhibition of tubulin without microtubule associated protein polymerization at 5 uM after 60 mins
[7] = test system: HL-60; experiment: Induction of apoptosis in human HL60 cells by flow cytometry; type: functional, cell-based

Compound: CC[C@]1(O)C[C@H]2CN(CCc3c([nH]c4ccccc34)[C@@](C(=O)OC)(c3cc4c(cc3OC)N(C=O)[C@H]3[C@@](O)(C(=O)OC)[C@H](OC(C)=O)[C@]5(CC)C=CCN6CC[C@]43[C@@H]65)C2)C1 [VINCRISTINE]
- IC50 [1]: 20 nM
- IC50 [2]: 15 nM
- IC50 [3]: 15 nM
- IC50 [4]: 10 nM

Compound: COc1cc(/C=C\c2ccc(OC)c(N)c2)cc(OC)c1 [listing 1 of 2 here]
- solubility [5]: < 1000 µg/mL

Compound: COc1cc(/C=C\c2ccc3c(ccn3C)c2)cc(OC)c1
- IC50 [1]: 40 nM
- solubility [5]: < 1000 µg/mL
- IC50 [2]: 80 nM
- IC50 [3]: 80 nM
- IC50 [4]: 30 nM

Compound: COc1cc(/C=C\c2ccc(OC)c(NC(=O)OCCN3CCOCC3)c2)cc(OC)c1 [listing 1 of 2 here]
- solubility [5]: < 1000 µg/mL

Compound: COc1cc(/C=C\c2ccc(OC)c(N)c2)cc(OC)c1.O=C(O)C(=O)O
- solubility [5]: < 1000 µg/mL

Compound: COc1cc(/C=C\c2ccc(OC)c(NC(=O)OCCN3CCOCC3)c2)cc(OC)c1 [listing 2 of 2 here]
- IC50 [1]: 5000 nM
- IC50 [4]: 5000 nM

Compound: COc1cc(/C=C\c2ccc(OC)c(NC(=O)OCCOCCOCCO)c2)cc(OC)c1
- IC50 [1]: > 10000 nM

Compound: COc1cc(/C=C\c2ccc(OC)c(N)c2)cc(OCC(=O)O)c1
- IC50 [1]: > 10000 nM

Compound: COc1ccc(/C=C\c2ccc3[nH]ccc3c2)cc1N
- IC50 [1]: 5000 nM

Compound: CCOc1cc(/C=C\c2ccc(OC)c(N)c2)cc(OC)c1
- IC50 [1]: 80 nM
- Activity [6]: Active

Compound: C=CCOc1cc(/C=C\c2ccc(OC)c(N)c2)cc(OC)c1
- IC50 [1]: 200 nM

Compound: COc1cc(O)cc(/C=C\c2ccc(OC)c(N)c2)c1
- IC50 [1]: 800 nM
- IC50 [2]: 800 nM
- Activity [6]: Active
- IC50 [3]: 700 nM
- IC50 [4]: 2000 nM

Compound: COc1cc(/C=C\c2ccc(OC)c(N)c2)cc(OC)c1.Cl
- IC50 [1]: 30 nM
- solubility [5]: 6000 µg/mL
- IC50 [2]: 30 nM
- IC50 [3]: 40 nM
- IC50 [7]: 30 nM
- IC50 [4]: 30 nM

Compound: COc1cc(/C=C\c2ccc3[nH]cnc3c2)cc(OC)c1
- IC50 [1]: 260 nM
- IC50 [2]: 800 nM
- IC50 [3]: 800 nM
- IC50 [4]: 1000 nM

Compound: COc1cc(/C=C\c2ccc(OC)c(O)c2)cc(OC)c1
- IC50 [1]: 30 nM
- IC50 [7]: 30 nM
- IC50 [4]: 15 nM

Compound: COc1cc2c(c(OC)c1OC)-c1ccc(OC)c(=O)cc1[C@@H](NC(C)=O)CC2 [COLCHICINE]
- IC50 [1]: 30 nM
- IC50 [2]: 20 nM
- Activity [6]: Active
- IC50 [3]: 25 nM
- IC50 [4]: 25 nM

Compound: COc1cc(/C=C\c2ccc3[nH]ccc3c2)cc(OC)c1
- IC50 [1]: 250 nM
- IC50 [2]: 250 nM
- IC50 [3]: 200 nM
- IC50 [4]: 700 nM

Compound: COc1ccc(/C=C\c2cc(OC)c(OC)c(OC)c2)cc1O [COMBRETASTATIN A4]
- IC50 [1]: 2 nM
- IC50 [2]: 4 nM
- IC50 [3]: 8 nM
- IC50 [4]: 6 nM

Compound: COc1cc(/C=C\c2ccc(OC)c(NC(=O)OCCN3CCOCC3)c2)cc(OC)c1.O=C(O)C(=O)O
- solubility [5]: 5900 µg/mL

Compound: COc1cc(/C=C\c2ccc3cc[nH]c3c2)cc(OC)c1
- IC50 [1]: 250 nM
- IC50 [2]: 250 nM
- IC50 [3]: 200 nM
- IC50 [4]: 700 nM

Compound: COc1cc(/C=C\c2ccc(OC)c(N)c2)cc(OCCO)c1
- IC50 [1]: 150 nM
- IC50 [2]: 80 nM
- IC50 [3]: 180 nM
- IC50 [4]: 200 nM

Compound: COc1cc(/C=C\c2ccc(OC)c(N)c2)cc(OC)c1 [listing 2 of 2 here]
- Activity [6]: Active

Compound: COc1cc(/C=C\c2ccc(OC)c(NC(=O)NCCN3CCOCC3)c2)cc(OC)c1
- IC50 [1]: > 10000 nM

Compound: COc1cc(/C=C\c2ccc3ccn(C)c3c2)cc(OC)c1
- IC50 [1]: 220 nM

Compound: COc1ccc(/C=C\c2ccc3c(ccn3C)c2)cc1N
- IC50 [1]: 200 nM
- solubility [5]: < 1000 µg/mL

Compound: COc1cc(/C=C\c2ccc(OC)c(N)c2)cc(OC(C)C)c1
- IC50 [1]: 100 nM

Source: ChEMBL document CHEMBL1140891, “Design, synthesis and biological evaluation of novel stilbene-based antitumor agents” (Bioorg Med Chem, 2009)
